≈ marks a conversion by molar mass, not a printed value.
Columns and labels:
Type in all cases: functional
Candida albicans [1] = assay: Antifungal activity against Candida albicans after 48 hrs
Summary of the method: (§1)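 Broth with two-fold serial dilutions of compound was inoculated with 1.6 × 10⁴–6 × 10⁴ c.f.u/ml and incubated at 35 °C. MIC is the lowest concentration that arrests growth. For MFC, 0.1 ml was spread on agar, colonies were counted after 48 h at 35 °C, and the endpoint was the lowest concentration killing 99.9%.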

[2] = system: Trichophyton mentagrophytes; assay: Antifungal activity against Trichophyton mentagrophytes after 48 hrs by Halo zone test
Aspergillus fumigatus [3] = assay: Antifungal activity against Aspergillus fumigatus after 48 hrs; summary of the method: as §1
Candida albicans [4] = assay: Antifungal activity against Candida albicans after 48 hrs by Halo zone test
[5] = system: Trichophyton mentagrophytes; assay: Antifungal activity against Trichophyton mentagrophytes after 48 hrs; summary of the method: as §1
Talaromyces marneffei [6] = assay: Antifungal activity against Penicillium marneffei after 48 hrs by Halo zone test
Aspergillus fumigatus [7] = assay: Antifungal activity against Aspergillus fumigatus after 48 hrs by Halo zone test
Talaromyces marneffei [8] = assay: Antifungal activity against Penicillium marneffei after 48 hrs; summary of the method: as §1
Talaromyces marneffei [9] = assay: Antifungal activity against Penicillium marneffei after 48 hrs by agar diffusion method
Streptococcus pyogenes [10] = assay: Antibacterial activity against clinical isolate of Streptococcus pyogenes after 24 hrs by disk diffusion method
Klebsiella pneumoniae [11] = assay: Antibacterial activity against clinical isolate of Klebsiella pneumoniae after 24 hrs by broth dilution method
Klebsiella pneumoniae [12] = assay: Antibacterial activity against clinical isolate of Klebsiella pneumoniae after 24 hrs by disk diffusion method
[13] = system: Trichophyton mentagrophytes; assay: Antifungal activity against Trichophyton mentagrophytes after 48 hrs by agar diffusion method
Staphylococcus aureus [14] = assay: Antibacterial activity against methicillin-resistant Staphylococcus aureus after 24 hrs by disk diffusion method
Staphylococcus aureus [15] = assay: Antibacterial activity against methicillin-resistant Staphylococcus aureus after 24 hrs by broth dilution method
Pseudomonas aeruginosa [16] = assay: Antibacterial activity against Pseudomonas aeruginosa ATCC 27853 after 24 hrs by disk diffusion method
Pseudomonas aeruginosa [17] = assay: Bactericidal activity against Pseudomonas aeruginosa ATCC 27853 after 18 to 24 hrs by colony counting method
Summary of the method: (§2)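 Colonies were counted after 18–24 h at 35 °C. MBC is the lowest concentration that kills 99.9% of the inoculum.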

Escherichia coli [18] = assay: Bactericidal activity against Escherichia coli ATCC 25922 after 18 to 24 hrs by colony counting method; summary of the method: as §2
Streptococcus pyogenes [19] = assay: Antibacterial activity against clinical isolate of Streptococcus pyogenes after 24 hrs by broth dilution method
Aspergillus fumigatus [20] = assay: Antifungal activity against Aspergillus fumigatus after 48 hrs by agar diffusion method
Klebsiella pneumoniae [21] = assay: Bactericidal activity against clinical isolate of Klebsiella pneumoniae after 18 to 24 hrs by colony counting method
Escherichia coli [22] = assay: Antibacterial activity against Escherichia coli ATCC 25922 after 24 hrs by disk diffusion method
Candida albicans [23] = assay: Antifungal activity against Candida albicans after 48 hrs by agar diffusion method
Staphylococcus aureus [24] = assay: Bactericidal activity against methicillin-resistant Staphylococcus aureus after 18 to 24 hrs by colony counting method; summary of the method: as §2
Streptococcus pyogenes [25] = assay: Bactericidal activity against clinical isolate of Streptococcus pyogenes after 18 to 24 hrs by colony counting method
Escherichia coli [26] = assay: Antibacterial activity against Escherichia coli ATCC 25922 after 24 hrs by broth dilution method; settings: ATCC 25922, 24 h
Pseudomonas aeruginosa [27] = assay: Antibacterial activity against Pseudomonas aeruginosa ATCC 27853 after 24 hrs by broth dilution method; settings: ATCC 27853, 24 h

Row | SMILES | MFC (Candida albicans [1]) [µg/mL] | MIC (Candida albicans [1]) [µg/mL] | MFC (Aspergillus fumigatus [3]) [µg/mL] | MIC (Aspergillus fumigatus [3]) [µg/mL] | MFC [5] [µg/mL] | MIC [5] [µg/mL] | MFC (Talaromyces marneffei [8]) [µg/mL] | MIC (Talaromyces marneffei [8]) [µg/mL] | diameter of the inhibition zone (DIZ) (Talaromyces marneffei [9]) [mm] | diameter of the inhibition zone (DIZ) (Streptococcus pyogenes [10]) [mm] | MIC (Klebsiella pneumoniae [11]) [µg/mL] | diameter of the inhibition zone (DIZ) (Klebsiella pneumoniae [12]) [mm] | diameter of the inhibition zone (DIZ) [13] [mm] | diameter of the inhibition zone (DIZ) (Staphylococcus aureus [14]) [mm] | MIC (Staphylococcus aureus [15]) [µg/mL] | diameter of the inhibition zone (DIZ) (Pseudomonas aeruginosa [16]) [mm] | MBC (Pseudomonas aeruginosa [17]) [µg/mL] | MBC (Escherichia coli [18]) [µg/mL] | MIC (Streptococcus pyogenes [19]) [µg/mL] | diameter of the inhibition zone (DIZ) (Aspergillus fumigatus [20]) [mm] | further results
1 | COC1=CC(=O)C[C@@H](C)[C@]12Oc1c(Cl)c(OC)cc(OC)c1C2=O [GRISEOFULVIN] | 12.5 (≈ 35.4 µM) | 6.25 (≈ 17.7 µM) | 25 (≈ 70.9 µM) | 12.5 (≈ 35.4 µM) | 25 (≈ 70.9 µM) | 6.25 (≈ 17.7 µM) | 25 (≈ 70.9 µM) | 12.5 (≈ 35.4 µM) | – | – | – | – | – | – | – | – | – | – | – | – | diameter of the inhibition zone (DIZ) [2]: 24 mm; diameter of the inhibition zone (DIZ) (Candida albicans [4]): 30 mm; diameter of the inhibition zone (DIZ) (Talaromyces marneffei [6]): 20 mm; diameter of the inhibition zone (DIZ) (Aspergillus fumigatus [7]): 27 mm
2 | Cc1nn(-c2ccccc2)c(Cl)c1/C=C/C(=O)C1C(=O)NC(=S)NC1=O | 50 (≈ 129 µM) | 25 (≈ 64.3 µM) | 50 (≈ 129 µM) | 25 (≈ 64.3 µM) | 50 (≈ 129 µM) | 25 (≈ 64.3 µM) | 100 (≈ 257 µM) | 25 (≈ 64.3 µM) | 14.1 | 18.4 | 25 (≈ 64.3 µM) | 15.4 | 17.1 | 17.1 | 25 (≈ 64.3 µM) | 22.1 | 100 (≈ 257 µM) | 100 (≈ 257 µM) | 25 (≈ 64.3 µM) | 17.9 | MBC (Klebsiella pneumoniae [21]): 50 µg/mL (≈ 129 µM); diameter of the inhibition zone (DIZ) (Escherichia coli [22]): 20.7 mm; diameter of the inhibition zone (DIZ) (Candida albicans [23]): 20.4 mm; MBC (Staphylococcus aureus [24]): 50 µg/mL (≈ 129 µM); MBC (Streptococcus pyogenes [25]): 100 µg/mL (≈ 257 µM); MIC (Escherichia coli [26]): 50 µg/mL (≈ 129 µM); MIC (Pseudomonas aeruginosa [27]): 25 µg/mL (≈ 64.3 µM)
3 | Cc1nn(-c2ccccc2)c(Cl)c1/C=C/C(=O)C1C(=O)N(C)C(=O)N(C)C1=O | 50 (≈ 125 µM) | 25 (≈ 62.4 µM) | 50 (≈ 125 µM) | 25 (≈ 62.4 µM) | 50 (≈ 125 µM) | 25 (≈ 62.4 µM) | 50 (≈ 125 µM) | 25 (≈ 62.4 µM) | 14.8 | 20.1 | 50 (≈ 125 µM) | 16.1 | 17.2 | 17.3 | 25 (≈ 62.4 µM) | 25.2 | 100 (≈ 249 µM) | 50 (≈ 125 µM) | 25 (≈ 62.4 µM) | 18.6 | MBC (Klebsiella pneumoniae [21]): 100 µg/mL (≈ 249 µM); diameter of the inhibition zone (DIZ) (Escherichia coli [22]): 22.2 mm; diameter of the inhibition zone (DIZ) (Candida albicans [23]): 21.3 mm; MBC (Staphylococcus aureus [24]): 50 µg/mL (≈ 125 µM); MBC (Streptococcus pyogenes [25]): 50 µg/mL (≈ 125 µM); MIC (Escherichia coli [26]): 25 µg/mL (≈ 62.4 µM); MIC (Pseudomonas aeruginosa [27]): 25 µg/mL (≈ 62.4 µM)
4 | Cc1nn(-c2ccccc2)c(Cl)c1C1CC(C2C(=O)NC(=O)NC2=O)=NN1 (centres undefined) | 100 (≈ 259 µM) | 50 (≈ 129 µM) | 100 (≈ 259 µM) | 50 (≈ 129 µM) | 100 (≈ 259 µM) | 50 (≈ 129 µM) | 100 (≈ 259 µM) | 50 (≈ 129 µM) | 13.1 | 16.8 | 50 (≈ 129 µM) | 14.7 | 16 | 15.3 | 100 (≈ 259 µM) | 20.1 | 100 (≈ 259 µM) | > 100 | 50 (≈ 129 µM) | 16.8 | MBC (Klebsiella pneumoniae [21]): > 100 µg/mL; diameter of the inhibition zone (DIZ) (Escherichia coli [22]): 19.2 mm; diameter of the inhibition zone (DIZ) (Candida albicans [23]): 20.4 mm; MBC (Staphylococcus aureus [24]): > 100 µg/mL; MBC (Streptococcus pyogenes [25]): 100 µg/mL (≈ 259 µM); MIC (Escherichia coli [26]): 50 µg/mL (≈ 129 µM); MIC (Pseudomonas aeruginosa [27]): 50 µg/mL (≈ 129 µM)
5 | Cc1nn(-c2ccccc2)c(Cl)c1C1CC(C2C(=O)N(C)C(=O)N(C)C2=O)=NN1 (centres undefined) | 100 (≈ 241 µM) | 25 (≈ 60.3 µM) | 100 (≈ 241 µM) | 25 (≈ 60.3 µM) | 100 (≈ 241 µM) | 25 (≈ 60.3 µM) | > 100 | 50 (≈ 121 µM) | 14.2 | 17.1 | 50 (≈ 121 µM) | 15.7 | 16.9 | 16.5 | 50 (≈ 121 µM) | 21.8 | 100 (≈ 241 µM) | 100 (≈ 241 µM) | 25 (≈ 60.3 µM) | 17.4 | MBC (Klebsiella pneumoniae [21]): 100 µg/mL (≈ 241 µM); diameter of the inhibition zone (DIZ) (Escherichia coli [22]): 19.6 mm; diameter of the inhibition zone (DIZ) (Candida albicans [23]): 20.8 mm; MBC (Staphylococcus aureus [24]): 100 µg/mL (≈ 241 µM); MBC (Streptococcus pyogenes [25]): 50 µg/mL (≈ 121 µM); MIC (Escherichia coli [26]): 25 µg/mL (≈ 60.3 µM); MIC (Pseudomonas aeruginosa [27]): 50 µg/mL (≈ 121 µM)
6 | Cc1nn(-c2ccccc2)c(Cl)c1C1CC(C2C(=O)NC(=S)NC2=O)=NN1 (centres undefined) | 100 (≈ 248 µM) | 50 (≈ 124 µM) | 100 (≈ 248 µM) | 25 (≈ 62.1 µM) | 100 (≈ 248 µM) | 25 (≈ 62.1 µM) | > 100 | > 100 | 13.1 | 15.2 | 50 (≈ 124 µM) | 14.4 | 15.8 | 14.2 | 100 (≈ 248 µM) | 18.2 | 100 (≈ 248 µM) | 100 (≈ 248 µM) | 50 (≈ 124 µM) | 16.2 | MBC (Klebsiella pneumoniae [21]): > 100 µg/mL; diameter of the inhibition zone (DIZ) (Escherichia coli [22]): 19.1 mm; diameter of the inhibition zone (DIZ) (Candida albicans [23]): 20.2 mm; MBC (Staphylococcus aureus [24]): > 100 µg/mL; MBC (Streptococcus pyogenes [25]): 100 µg/mL (≈ 248 µM); MIC (Escherichia coli [26]): 50 µg/mL (≈ 124 µM); MIC (Pseudomonas aeruginosa [27]): 50 µg/mL (≈ 124 µM)
7 | Cc1nn(-c2ccccc2)c(Cl)c1/C=C/C(=O)C1C(=O)NC(=O)NC1=O | 25 (≈ 67.1 µM) | 12.5 (≈ 33.5 µM) | 25 (≈ 67.1 µM) | 12.5 (≈ 33.5 µM) | 25 (≈ 67.1 µM) | 12.5 (≈ 33.5 µM) | 25 (≈ 67.1 µM) | 12.5 (≈ 33.5 µM) | 14.1 | 22.2 | 12.5 (≈ 33.5 µM) | 17.1 | 17.1 | 20.2 | 12.5 (≈ 33.5 µM) | 27.2 | 25 (≈ 67.1 µM) | 50 (≈ 134 µM) | 12.5 (≈ 33.5 µM) | 21.3 | MBC (Klebsiella pneumoniae [21]): 25 µg/mL (≈ 67.1 µM); diameter of the inhibition zone (DIZ) (Escherichia coli [22]): 24.8 mm; diameter of the inhibition zone (DIZ) (Candida albicans [23]): 25.5 mm; MBC (Staphylococcus aureus [24]): 50 µg/mL (≈ 134 µM); MBC (Streptococcus pyogenes [25]): 25 µg/mL (≈ 67.1 µM); MIC (Escherichia coli [26]): 12.5 µg/mL (≈ 33.5 µM); MIC (Pseudomonas aeruginosa [27]): 12.5 µg/mL (≈ 33.5 µM)
